Structures are written as SMILES. In brackets after ≈: the same amount, converted by molar mass. Activity calls are given as the source filed them. The rule behind the calls is not given here.

Aurora kinase B (Homo sapiens), sequence (Q96GD4 whole entry): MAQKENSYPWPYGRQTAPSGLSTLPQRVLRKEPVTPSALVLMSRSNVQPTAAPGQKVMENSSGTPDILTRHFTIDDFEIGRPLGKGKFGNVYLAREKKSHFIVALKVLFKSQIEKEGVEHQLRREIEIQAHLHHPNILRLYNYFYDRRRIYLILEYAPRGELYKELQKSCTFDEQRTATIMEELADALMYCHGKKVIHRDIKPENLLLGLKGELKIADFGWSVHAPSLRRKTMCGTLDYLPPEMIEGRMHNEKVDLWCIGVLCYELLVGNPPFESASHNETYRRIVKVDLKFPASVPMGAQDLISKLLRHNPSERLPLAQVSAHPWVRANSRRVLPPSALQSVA
Ribosomal protein S6 kinase beta-1 (Homo sapiens), sequence (P23443 whole entry, looked up): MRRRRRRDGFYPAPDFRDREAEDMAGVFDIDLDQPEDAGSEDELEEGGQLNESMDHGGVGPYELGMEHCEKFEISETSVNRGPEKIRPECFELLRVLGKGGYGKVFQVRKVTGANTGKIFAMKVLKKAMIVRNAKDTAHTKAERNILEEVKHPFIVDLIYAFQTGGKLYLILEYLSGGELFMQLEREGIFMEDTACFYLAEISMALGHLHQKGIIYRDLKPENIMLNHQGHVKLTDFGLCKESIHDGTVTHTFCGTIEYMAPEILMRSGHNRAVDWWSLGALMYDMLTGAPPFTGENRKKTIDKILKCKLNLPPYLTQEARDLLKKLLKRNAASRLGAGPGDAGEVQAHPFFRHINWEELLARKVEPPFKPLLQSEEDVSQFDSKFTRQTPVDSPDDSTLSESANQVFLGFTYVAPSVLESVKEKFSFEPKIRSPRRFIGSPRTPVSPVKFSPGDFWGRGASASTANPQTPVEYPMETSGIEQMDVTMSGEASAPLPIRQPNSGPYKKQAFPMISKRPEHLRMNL

The first data set has as its target Aurora kinase B (Homo sapiens) (UniProt Q96GD4). Put plainly: Inhibition of aurora B at 10 uM.
Details: not given
Summed up: (§1)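 Single-concentration screen at 10 µM in functional assays of a commercial kinase panel; percent inhibition reported when at least 50%.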
As usually defined, the inhibition is the percentage by which the read-out fell short of the control. Consider `Cc1c(-c2ccnc(N)n2)sc2ccc(Cc3cccc(O)c3)cc12`, for which the inhibition was found to be 82%.

The next data set deals with Cynomolgus monkey. Put plainly: Reduction of intraocular pressure in ocular hypertensive cynomolgus monkey at 250 ug/eye after 6 hrs. Format: functional, Macaca fascicularis. Set-up: scale not given: the % may be the effect or the level left.
Details: not given
For `CCCC(N)c1ccc2sc(-c3ccnc(N)n3)c(C)c2c1` (racemic), the Activity is on record as -12%.

The target of a further data set is Ribosomal protein S6 kinase alpha-5 (Homo sapiens) (UniProt O75582). Put plainly: Inhibition of MSK1 at 10 uM.
Details: not given
Summed up:
as §1
The molecule `Cc1c(-c2ccnc(N)n2)sc2ccc(Cc3cccc(O)c3)cc12` had an inhibition of 94%.

For a further data set, the target named is T1, Rho-associated protein kinase 1 (Homo sapiens, UniProt Q13464). As to the kind of experiment: Inhibition of ROCK1 assessed as ATP cunsumption at 96 uM.
Details: not given
In a few lines: (§2)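 ROCK1 enzyme reaction in 20 mM Tris-HCl pH 7.5, 10 mM MgCl2, 0.4 mM CaCl2, 0.15 mM EGTA, 0.1 mg/ml BSA. Compounds are run as an 11-point half-log series (final top 96 µM, 1% DMSO, 2–4 replicate wells) for 2 h at 30 °C. Readout is Easylite luminescence, normalized to DMSO and HMN-1152 controls. Values are means of ≥2 independent experiments.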
Target sequence in this assay (Q13464 2-1354 limits assumed): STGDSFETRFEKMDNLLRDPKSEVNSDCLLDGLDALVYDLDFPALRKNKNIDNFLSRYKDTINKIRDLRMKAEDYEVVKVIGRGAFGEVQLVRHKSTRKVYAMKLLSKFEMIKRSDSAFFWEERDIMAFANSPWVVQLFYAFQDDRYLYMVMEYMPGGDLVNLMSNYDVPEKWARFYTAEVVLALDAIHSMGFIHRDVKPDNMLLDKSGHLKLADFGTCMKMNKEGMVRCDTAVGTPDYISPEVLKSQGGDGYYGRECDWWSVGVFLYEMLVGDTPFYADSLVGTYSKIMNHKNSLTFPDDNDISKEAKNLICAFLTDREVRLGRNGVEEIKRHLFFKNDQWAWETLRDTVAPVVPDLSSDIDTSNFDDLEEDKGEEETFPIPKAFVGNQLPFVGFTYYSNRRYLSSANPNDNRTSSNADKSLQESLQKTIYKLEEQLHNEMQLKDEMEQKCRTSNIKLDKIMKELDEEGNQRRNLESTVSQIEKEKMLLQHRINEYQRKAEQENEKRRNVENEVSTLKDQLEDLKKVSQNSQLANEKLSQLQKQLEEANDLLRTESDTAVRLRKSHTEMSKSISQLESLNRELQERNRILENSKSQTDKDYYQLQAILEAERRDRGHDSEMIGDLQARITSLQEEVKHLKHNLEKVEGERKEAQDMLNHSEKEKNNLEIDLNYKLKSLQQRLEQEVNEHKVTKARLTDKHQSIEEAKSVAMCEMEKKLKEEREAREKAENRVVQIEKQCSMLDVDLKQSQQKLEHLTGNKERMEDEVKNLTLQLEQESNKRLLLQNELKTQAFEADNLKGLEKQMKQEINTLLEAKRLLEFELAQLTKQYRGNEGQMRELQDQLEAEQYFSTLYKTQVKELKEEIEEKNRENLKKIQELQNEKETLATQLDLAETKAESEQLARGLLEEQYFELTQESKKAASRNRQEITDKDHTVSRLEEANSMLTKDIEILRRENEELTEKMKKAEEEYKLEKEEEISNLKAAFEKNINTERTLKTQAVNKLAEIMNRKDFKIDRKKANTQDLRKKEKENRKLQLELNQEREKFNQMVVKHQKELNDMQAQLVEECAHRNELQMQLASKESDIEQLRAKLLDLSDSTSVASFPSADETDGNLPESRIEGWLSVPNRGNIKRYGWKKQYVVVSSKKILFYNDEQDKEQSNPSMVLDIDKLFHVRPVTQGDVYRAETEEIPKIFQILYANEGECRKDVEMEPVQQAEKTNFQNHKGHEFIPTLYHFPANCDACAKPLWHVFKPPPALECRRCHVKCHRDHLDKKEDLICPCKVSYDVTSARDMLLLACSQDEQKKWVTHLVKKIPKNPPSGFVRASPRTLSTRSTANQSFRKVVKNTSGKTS
For the molecule `Cc1c(-c2ccnc(N(C)C)n2)sc2ccc(Cl)cc12`, the outcome was inactive.

Tested on in another data set: not listed separately
Put plainly: Aqueous solubility of the compound. The format is physicochemical. The settings on record: water (aqueous).
Usually solubility stands for the concentration that dissolves in the medium under given conditions. The molecule `Cc1c(-c2ccnc(N)n2)sc2ccc(Cc3cccc(O)c3)cc12` registered a solubility of 10 µM (≈ 3.47 µg/mL). `COc1cccc(Cc2ccc3sc(-c4ccnc(N)n4)c(C)c3c2)c1`: the solubility came to 40 µM (≈ 14.5 µg/mL). In turn, `Cc1c(-c2ccnc(N)n2)sc2ccc(Nc3cccc(O)c3)cc12` returned a solubility of 30 µM (≈ 10.5 µg/mL).

A further data set relates to GTM3. As to the kind of experiment: Change in cellular morphology of human GTM3 cells assessed as decrease in vinculin staining intensity by immunofluorescence relative to control. Format: functional, cell-based.
Details: not given
Summed up: (§3)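 GTM-3 cells plated on glass coverslips one day before use, exposed to compound or DMSO control for 3 h, fixed in 2% paraformaldehyde in PBS 10 min at rt, then indirect immunofluorescence with anti-vinculin mAb and Alexa-488 anti-mouse F(ab')2 secondary; vinculin staining density and intensity compared with DMSO-treated cells.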
Turning to `Cc1cncc2cccc(S(=O)(=O)N3CCCNCC3C)c12` (stereo not drawn), the outcome was Active.

A further data set concerns GTM3. Put plainly: Change in cellular morphology of human GTM3 cells assessed as decrease in vinculin staining density by immunofluorescence relative to control. The format is functional, cell-based.
Details: not given
In a few lines:
as §3
`Cc1cncc2cccc(S(=O)(=O)N3CCCNCC3C)c12` (stereo not drawn): the result was Active.

Tested on in a further data set: not listed separately
Put plainly: Inhibition of PKA at 10 uM.
Details: not given
For the molecule `Cc1c(-c2ccnc(N)n2)sc2ccc(Cc3cccc(O)c3)cc12`, the inhibition was 67%.

Another data set deals with T2, Serine/threonine-protein kinase Sgk1 (Homo sapiens) (UniProt O00141).
T2 sequence (whole entry): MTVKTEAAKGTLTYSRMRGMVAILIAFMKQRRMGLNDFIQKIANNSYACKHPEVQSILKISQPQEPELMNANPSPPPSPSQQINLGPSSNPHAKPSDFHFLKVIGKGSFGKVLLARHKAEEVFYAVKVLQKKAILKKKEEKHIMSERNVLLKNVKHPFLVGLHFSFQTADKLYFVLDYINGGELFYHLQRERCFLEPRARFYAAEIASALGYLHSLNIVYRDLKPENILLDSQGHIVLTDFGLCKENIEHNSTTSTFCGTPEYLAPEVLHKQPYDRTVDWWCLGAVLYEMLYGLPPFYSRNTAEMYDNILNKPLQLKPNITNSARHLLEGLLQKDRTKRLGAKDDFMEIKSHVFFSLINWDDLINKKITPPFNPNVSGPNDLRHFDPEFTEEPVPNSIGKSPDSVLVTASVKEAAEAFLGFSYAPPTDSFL
Put plainly: Inhibition of SGk1 at 10 uM.
Details: not given
Summed up:
as §1
Turning to `Cc1c(-c2ccnc(N)n2)sc2ccc(Cc3cccc(O)c3)cc12`, the inhibition was determined as 61%.

In a further data set the test system is Cynomolgus monkey. Put plainly: Reduction of intraocular pressure in ocular hypertensive cynomolgus monkey at 250 ug/eye after 1 hr. Format: functional, Macaca fascicularis.
Details: not given
Set-up: scale not given: the % may be the effect or the level left.
In the case of `CCCC(N)c1ccc2sc(-c3ccnc(N)n3)c(C)c2c1` (racemic), the Activity is -20%.

Another data set relates to Cynomolgus monkey. Put plainly: Reduction of intraocular pressure in laser-induced ocular hypertensive cynomolgus monkey at 250 ug/eye after 6 hrs. Format: functional, Macaca fascicularis. Also on record: scale not given: the % may be the effect or the level left.
Details: not given
As to `CCCC(N)c1ccc2sc(-c3ccnc(N)n3)c(C)c2c1` (racemic), the Activity was -26%.

Tested on in the next data set: not listed separately
As to the kind of experiment: Cytotoxicity against human GTM3 cells up to 30 uM after 24 hrs. Format: cell-based. The settings on record: gtm3, 24 h.
On to `C[C@@H](N)c1ccc(C(=O)Nc2ccnc3[nH]ccc23)cc1` [Y-39983], for which the Activity result is “Non-toxic”.

The test system of a further data set is Cynomolgus monkey. As to the kind of experiment: Reduction of intraocular pressure in laser-induced ocular hypertensive cynomolgus monkey at 250 ug/eye after 1 hr. The format is functional, Macaca fascicularis. Set-up: scale not given: the % may be the effect or the level left.
Details: not given
On to `CCCC(N)c1ccc2sc(-c3ccnc(N)n3)c(C)c2c1` (racemic), for which the Activity is given as -19.6%.

The next data set relates to Cynomolgus monkey. Put plainly: Reduction of intraocular pressure in ocular hypertensive cynomolgus monkey at 250 ug/eye after 3 hrs. Format: functional, Macaca fascicularis. Set-up: scale not given: the % may be the effect or the level left.
Details: not given
On to `CCCC(N)c1ccc2sc(-c3ccnc(N)n3)c(C)c2c1` (racemic), for which the Activity is -13.9%.

In the next data set the test system is Cynomolgus monkey. Put plainly: Reduction of intraocular pressure in laser-induced ocular hypertensive cynomolgus monkey at 250 ug/eye after 3 hrs. The format is functional, Macaca fascicularis. Set-up: scale not given: the % may be the effect or the level left.
Details: not given
On to `CCCC(N)c1ccc2sc(-c3ccnc(N)n3)c(C)c2c1` (racemic), for which the Activity is on record as -24.1%.

A further data set addresses T1, Rho-associated protein kinase 1. Put plainly: Inhibition of ROCK1 in human GTM3 cells up to 10 uM by impedance assay. The format is cell-based.
Details: not given
Target sequence in this assay (Q13464 2-1354 limits assumed): as the sequence (Q13464 2-1354 limits assumed) above
Turning to `Cc1c(-c2cc(N)ncn2)sc2ccc(Cl)cc12`, the inhibition result was “inactive”. Regarding `Cc1c(-c2ccnc(N)n2)sc2ccc(Cl)cc12`, the inhibition entry is “inactive”.

With `Cc1c(-c2ccnc3[nH]ccc23)sc2ccc(Cl)cc12`, the inhibition entry is “inactive”. In the case of `Cc1c(-c2ccncc2)sc2ccc(Cl)cc12`, the inhibition entry was “inactive”. In the case of `Cc1c(-c2ccnc(N)c2)sc2ccc(Cl)cc12`, the inhibition entry was “inactive”.

In the case of `CNc1nccc(-c2sc3ccc(Cl)cc3c2C)n1`, the inhibition entry is “inactive”. Regarding `Cc1c(-c2ccnc(N(C)C)n2)sc2ccc(Cl)cc12`, the inhibition entry is “inactive”. In the case of `Cc1c(-c2c[nH]c3ncccc23)sc2ccc(Cl)cc12`, the inhibition entry was “inactive”.

The target in the next data set is Serine/threonine-protein kinase N1 (Homo sapiens) (UniProt Q16512). As to the kind of experiment: Inhibition of PKN1 at 10 uM.
Serine/threonine-protein kinase N1 (Homo sapiens), sequence (Q16512 2-942 limits assumed): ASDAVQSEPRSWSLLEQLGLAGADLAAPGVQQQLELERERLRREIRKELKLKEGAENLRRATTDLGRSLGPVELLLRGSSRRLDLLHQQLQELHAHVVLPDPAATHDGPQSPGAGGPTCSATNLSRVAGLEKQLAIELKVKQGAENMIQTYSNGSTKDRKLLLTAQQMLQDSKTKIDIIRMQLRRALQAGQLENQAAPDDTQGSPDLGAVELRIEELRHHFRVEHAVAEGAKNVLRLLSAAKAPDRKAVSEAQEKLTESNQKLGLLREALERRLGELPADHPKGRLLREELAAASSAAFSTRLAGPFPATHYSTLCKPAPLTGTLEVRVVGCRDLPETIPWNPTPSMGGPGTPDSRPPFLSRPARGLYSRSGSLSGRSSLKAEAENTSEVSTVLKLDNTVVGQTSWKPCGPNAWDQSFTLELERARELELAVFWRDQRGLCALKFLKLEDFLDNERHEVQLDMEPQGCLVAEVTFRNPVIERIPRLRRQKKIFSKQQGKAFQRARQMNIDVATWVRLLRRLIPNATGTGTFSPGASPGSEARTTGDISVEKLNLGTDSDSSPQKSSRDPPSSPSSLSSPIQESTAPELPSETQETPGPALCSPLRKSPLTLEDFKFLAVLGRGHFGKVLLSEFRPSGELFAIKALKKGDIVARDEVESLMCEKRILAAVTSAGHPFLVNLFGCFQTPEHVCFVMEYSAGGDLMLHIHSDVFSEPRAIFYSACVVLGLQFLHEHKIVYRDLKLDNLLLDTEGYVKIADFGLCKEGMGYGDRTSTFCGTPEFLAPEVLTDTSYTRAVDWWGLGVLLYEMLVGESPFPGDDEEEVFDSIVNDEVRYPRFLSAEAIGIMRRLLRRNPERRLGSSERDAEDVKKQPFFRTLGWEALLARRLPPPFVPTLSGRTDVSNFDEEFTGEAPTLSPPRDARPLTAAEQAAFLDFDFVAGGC
Details: not given
Summed up:
as §1
`Cc1c(-c2ccnc(N)n2)sc2ccc(Cc3cccc(O)c3)cc12` came in with an inhibition of 53%.

For a further data set, the target named is T1, Rho-associated protein kinase 1. Put plainly: Inhibition of ROCK1 assessed as ATP cunsumption relative to control.
Details: not given
In a few lines: as §2
Target sequence in this assay (Q13464 2-1354 limits assumed): as the sequence (Q13464 2-1354 limits assumed) above
For orientation: Emax means the greatest response seen or fitted, relative to the assay's reference. As for `COc1ccc(C(N)c2ccc3sc(-c4ccnc(N)n4)c(C)c3c2)cc1` (racemic), the Emax came to 56%.

In the case of `COc1cccc(C(N)c2ccc3sc(-c4ccnc(N)n4)c(C)c3c2)c1` (racemic), the Emax amounted to 46%. Regarding `Cc1c(-c2ccnc(N)c2)sc2ccc(Cl)cc12`, the Emax stood at 44%.

With `Cc1cccc(C(N)c2ccc3sc(-c4ccnc(N)n4)c(C)c3c2)c1` (racemic), the Emax turned out to be 67%.

Consider `CNc1nccc(-c2sc3ccc(Cl)cc3c2C)n1`, for which the Emax was determined as 17%.

The target is the same in the next data set. Put plainly: Inhibition of ROCK1 assessed as ATP cunsumption.
Details: not given
Target sequence in this assay (Q13464 whole entry): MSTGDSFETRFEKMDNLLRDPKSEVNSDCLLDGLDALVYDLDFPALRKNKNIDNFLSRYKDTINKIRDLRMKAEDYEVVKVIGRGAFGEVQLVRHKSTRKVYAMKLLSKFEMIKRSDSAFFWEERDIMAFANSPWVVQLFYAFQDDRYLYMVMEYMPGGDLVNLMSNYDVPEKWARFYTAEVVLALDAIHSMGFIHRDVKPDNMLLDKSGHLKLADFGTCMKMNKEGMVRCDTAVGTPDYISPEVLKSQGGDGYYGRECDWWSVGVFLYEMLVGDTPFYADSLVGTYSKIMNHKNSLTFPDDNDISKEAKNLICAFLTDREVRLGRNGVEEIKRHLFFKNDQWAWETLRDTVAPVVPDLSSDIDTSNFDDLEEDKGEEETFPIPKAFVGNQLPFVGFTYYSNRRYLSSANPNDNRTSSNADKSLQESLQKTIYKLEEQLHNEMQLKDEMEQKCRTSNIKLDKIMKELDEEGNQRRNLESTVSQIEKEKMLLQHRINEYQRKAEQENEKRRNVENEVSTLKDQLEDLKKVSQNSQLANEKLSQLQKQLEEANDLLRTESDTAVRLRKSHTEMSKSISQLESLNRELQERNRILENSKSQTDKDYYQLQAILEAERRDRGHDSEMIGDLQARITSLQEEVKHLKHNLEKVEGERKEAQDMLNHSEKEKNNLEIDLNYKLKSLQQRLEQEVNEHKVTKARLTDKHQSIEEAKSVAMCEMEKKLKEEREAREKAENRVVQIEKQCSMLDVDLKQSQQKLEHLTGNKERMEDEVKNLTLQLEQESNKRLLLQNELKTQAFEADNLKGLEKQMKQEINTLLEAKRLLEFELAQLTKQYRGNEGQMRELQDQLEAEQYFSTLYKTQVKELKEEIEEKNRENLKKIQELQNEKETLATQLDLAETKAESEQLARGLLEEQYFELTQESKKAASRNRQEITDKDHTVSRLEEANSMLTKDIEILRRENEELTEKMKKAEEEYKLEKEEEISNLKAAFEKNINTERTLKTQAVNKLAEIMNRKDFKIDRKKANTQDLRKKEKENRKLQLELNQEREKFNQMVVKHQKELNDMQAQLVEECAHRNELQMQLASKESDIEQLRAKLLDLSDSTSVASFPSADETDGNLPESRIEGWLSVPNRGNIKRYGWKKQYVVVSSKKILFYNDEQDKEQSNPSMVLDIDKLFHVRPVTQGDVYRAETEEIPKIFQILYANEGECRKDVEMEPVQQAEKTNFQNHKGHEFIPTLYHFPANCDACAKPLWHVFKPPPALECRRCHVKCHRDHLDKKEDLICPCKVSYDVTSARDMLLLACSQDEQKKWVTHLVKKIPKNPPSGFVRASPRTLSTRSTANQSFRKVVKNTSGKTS
One may read the IC50 as the concentration that inhibits the measured activity by half. `Cc1c(-c2ccnc(N)n2)sc2ccc(C(N)c3ccccc3)cc12` (racemic): the IC50 came out at 20 nM. Take `COC(=O)c1cccc(Cc2ccc3sc(-c4ccnc(N)n4)c(C)c3c2)c1`: the IC50 was determined as 10000 nM. For the molecule `COc1ccc(C(N)c2ccc3sc(-c4ccnc(N)n4)c(C)c3c2)cc1` (racemic), the IC50 amounted to 90 nM. As for `Cc1c(-c2ccnc(N)n2)sc2ccc(C(C)N)cc12` (racemic), the IC50 worked out at 400 nM. As to `Cc1c(-c2cc(N)ncn2)sc2ccc(Cl)cc12`, the IC50 was determined as 13000 nM. Consider `Cc1c(-c2ccnc(N)n2)sc2ccc(Cl)cc12`, for which the IC50 amounted to 1500 nM. In the case of `Cc1c(-c2ccnc3[nH]ccc23)sc2ccc(Cl)cc12`, the IC50 came out at 7100 nM. For `Cc1c(-c2ccnc(N)n2)sc2ccc(Cc3cccc(O)c3)cc12`, the IC50 is 20 nM. The same measure, in the same setting: the figure for `Cc1c(-c2ccnc(N)n2)sc2ccc(Cc3ccccc3)cc12` is 580 nM; for `COc1cccc(C(N)c2ccc3sc(-c4ccnc(N)n4)c(C)c3c2)c1` (racemic) it is 20 nM.

As to `CCC(N)c1ccc2sc(-c3ccnc(N)n3)c(C)c2c1` (racemic), the IC50 was determined as 140 nM. Still for that read-out and setting: then `Cc1c(-c2ccnc(N)n2)sc2ccc(Cc3cccc(C(F)(F)F)c3)cc12`, with 8600 nM; and `CCCC(N)c1ccc2sc(-c3ccnc(N)n3)c(C)c2c1` (racemic), with 20 nM; and `Cc1c(-c2ccncc2)sc2ccc(Cl)cc12`, with 28000 nM. For `Cc1c(-c2ccnc(N)c2)sc2ccc(Cl)cc12`, the IC50 was found to be 8300 nM. On to `COc1cccc(Cc2ccc3sc(-c4ccnc(N)n4)c(C)c3c2)c1`, for which the IC50 was determined as 230 nM.

With `O=S(=O)(c1cccc2c(I)cccc12)N1CCCNCC1`, the IC50 amounted to 38000 nM. For `Cc1c(-c2ccnc(N)n2)sc2ccc(CN)cc12`, the IC50 came to 2200 nM. The same measure, in the same setting: then `COc1ccc(Cc2ccc3sc(-c4ccnc(N)n4)c(C)c3c2)cc1`, with 7200 nM; and `Cc1cccc(C(N)c2ccc3sc(-c4ccnc(N)n4)c(C)c3c2)c1` (racemic), with 50 nM; and `Cc1c(-c2ccnc(N)n2)sc2ccc(C(N)C(C)C)cc12` (racemic), with 60 nM. For the molecule `Cc1c(-c2ccnc(N)n2)sc2ccccc12`, the IC50 worked out at 2900 nM. The same measure, in the same setting: then `CNc1nccc(-c2sc3ccc(Cl)cc3c2C)n1`, with 1200 nM; and `COc1ccccc1Cc1ccc2sc(-c3ccnc(N)n3)c(C)c2c1`, with 9700 nM.

`Cc1c(-c2ccnc(N)n2)sc2ccc(-c3ccccc3)cc12`: the IC50 was determined as 4200 nM.

On to `Cc1c(-c2ccnc(N(C)C)n2)sc2ccc(Cl)cc12`, for which the IC50 was above 100000 nM.

With `Cc1c(-c2c[nH]c3ncccc23)sc2ccc(Cl)cc12`, the IC50 is above 10000 nM.

Consider `Cc1c(-c2ccnc(N)n2)sc2ccc(Cc3cccc(C(=O)O)c3)cc12`, for which the IC50 was 60 nM. In the case of `Cc1c(-c2ccnc(N)n2)sc2ccc(C(N)CC(C)C)cc12` (racemic), the IC50 worked out at 30 nM. Regarding `Cc1c(-c2ccnc(N)n2)sc2ccc(C(N)c3cccc(Cl)c3)cc12` (racemic), the IC50 was 30 nM.

For a further data set the target is unchanged. As to the kind of experiment: Inhibition of ROCK1 assessed as ATP cunsumption at 96 uM relative to control.
Details: not given
Summed up:
as §2
Target sequence in this assay (Q13464 2-1354 limits assumed): as the sequence (Q13464 2-1354 limits assumed) above
Take `Cc1c(-c2ccnc(N)n2)sc2ccc(-c3ccccc3)cc12`: the Emax amounted to 35%.

A further data set concerns the target Ribosomal protein S6 kinase beta-1 (Homo sapiens) (UniProt P23443). Put plainly: Inhibition of p70S6K at 10 uM.
Details: not given
Summed up:
as §1
`Cc1c(-c2ccnc(N)n2)sc2ccc(Cc3cccc(O)c3)cc12` gave an inhibition of 55%.

These data come from ChEMBL document CHEMBL1155477, “Benzothiophene containing Rho kinase inhibitors: Efficacy in an animal model of glaucoma” (Bioorg Med Chem Lett, 2010).
